# Compound activity as filed in PubChem BioAssay.
# GSTO1 inh: GSTO1 inhibition, counter-screen for RBBP9 inhibitors; inhibition, % at 5.96 µM; P78417; recombinant GSTO1, activity-based probe fluorescence polarization; actives 1.1% (n = 300,000);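 active = inhibition above the campaign mean inhibition plus 3 SD, cut at about 35% in these data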;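 also: 0% = GSTO1-1 with DMSO and 100% = wells lacking GSTO1-1 enzyme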
# PP5 primary: inhibitors of human protein phosphatase 5 (PP5); P53041; purified PP5c, OMFP substrate fluorescence; inhibition, % at 6.7 µM; actives 0.18% (n = 320,000); AID 1987;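 active = inhibition above the campaign's mean inhibition across all tested compounds plus 3 SD, cut at about 9.5% in these data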;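 also: 0% = DMSO only and 100% = 100 µM cantharidin control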
# TDP2 absorb: TDP2 (human) inhibition, absorbance primary screen | actives 0.34% (n = 370,000) | recombinant TDP2, T5PNP hydrolysis, p-nitrophenol absorbance 415 nm | AID 720702 | O95551 | inhibition, % at 12.8 µM;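 active = inhibition above the mean of all tested compounds plus 3 SD, set per campaign, cut at about 25% in these data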;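 also: 0% = DMSO with enzyme and 100% = buffer with substrate but no TDP2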
#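 System – recombinant human TDP2 · Amount – 120 nM TDP2 per well · Buffer or medium – Mg2+-containing Tris-HCl buffer, pH 7.5 · Reagent – T5PNP substrate, 5 mM · Dosing – 12.8 µM single point, 1% DMSO · Incubation – 2 h at 37 °C · Measured by – epi absorbance · Read-out basis – percent inhibition · Benchmarks – high control without enzyme, low control DMSO plus TDP2 · Repeats – singlicate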
# PP1 counter: PP1-alpha (human) inhibition in PP5 counter-screen. purified PP1alpha, OMFP fluorescence. P62136. inhibition, % at 6.7 µM. actives 0.9% (n = 320,000);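 active = inhibition above the mean inhibition of all tested compounds plus 3 SD, computed separately for each screening campaign, cut at about 15% in these data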
# Apaf1 inhib: inhibitors of human Apaf-1 apoptosome | inhibition, % at 20 µM | O14727 | actives 0.71% (n = 330,000) | reconstituted apoptosome caspase-3 activity, DEVD-Rh110 fluorescence; active = inhibition of at least 40% at 20 µM;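 also: plate controls were DMSO wells for no effect and DEVD-CHO caspase inhibitor wells for full effect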
# Target sequence (O14727 whole entry, looked up): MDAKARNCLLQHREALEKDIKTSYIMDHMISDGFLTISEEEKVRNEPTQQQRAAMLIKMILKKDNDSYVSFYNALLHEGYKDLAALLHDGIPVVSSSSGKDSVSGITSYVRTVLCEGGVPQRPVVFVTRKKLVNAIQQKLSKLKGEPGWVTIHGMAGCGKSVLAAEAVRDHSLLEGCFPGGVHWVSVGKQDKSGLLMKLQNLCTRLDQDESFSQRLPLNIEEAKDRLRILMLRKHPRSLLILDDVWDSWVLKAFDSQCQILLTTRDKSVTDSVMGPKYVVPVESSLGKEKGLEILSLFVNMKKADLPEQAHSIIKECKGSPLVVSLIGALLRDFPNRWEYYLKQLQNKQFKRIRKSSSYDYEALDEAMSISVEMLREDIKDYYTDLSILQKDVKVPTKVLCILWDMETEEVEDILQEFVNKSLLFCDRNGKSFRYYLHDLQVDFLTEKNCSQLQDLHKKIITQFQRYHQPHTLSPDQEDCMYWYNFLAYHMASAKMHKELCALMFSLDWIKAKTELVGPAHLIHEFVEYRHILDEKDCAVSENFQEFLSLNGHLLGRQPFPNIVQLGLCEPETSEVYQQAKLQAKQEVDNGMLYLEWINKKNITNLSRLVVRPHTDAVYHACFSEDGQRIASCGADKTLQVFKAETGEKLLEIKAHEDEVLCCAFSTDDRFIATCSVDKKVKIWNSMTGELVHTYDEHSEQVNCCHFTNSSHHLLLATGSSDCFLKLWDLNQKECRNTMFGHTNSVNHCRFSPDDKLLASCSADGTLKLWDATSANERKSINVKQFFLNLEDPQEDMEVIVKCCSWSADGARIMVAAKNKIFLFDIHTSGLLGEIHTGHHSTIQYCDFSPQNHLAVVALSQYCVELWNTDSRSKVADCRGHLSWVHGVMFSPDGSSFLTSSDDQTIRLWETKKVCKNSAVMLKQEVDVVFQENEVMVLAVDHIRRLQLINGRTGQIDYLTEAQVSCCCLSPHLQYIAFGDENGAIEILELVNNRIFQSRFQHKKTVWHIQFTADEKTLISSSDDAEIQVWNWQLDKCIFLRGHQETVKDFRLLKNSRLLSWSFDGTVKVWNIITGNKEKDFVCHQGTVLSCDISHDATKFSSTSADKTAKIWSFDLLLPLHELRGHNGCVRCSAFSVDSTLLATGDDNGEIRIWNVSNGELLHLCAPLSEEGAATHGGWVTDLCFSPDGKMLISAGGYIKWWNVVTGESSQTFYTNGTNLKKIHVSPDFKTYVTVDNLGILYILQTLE
#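 System: reconstituted apoptosome with Apaf-1, cytochrome c, caspase-9, procaspase-3, dATP; Signal: Rh110 fluorescence intensity; Schedule: 30 min compound preincubation, 50 min activation, room temperature; Reagent: cytochrome c trigger plus (Z-DEVD)2-Rh110 caspase-3 substrate.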
# GSTO1 confirm: GSTO1 (human) inhibition, confirmation; shares compounds with GSTO1 inh; recombinant GSTO1, probe fluorescence polarization; inhibition, % at 5.96 µM; actives 54% (n = 2,400);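 active = inhibition above the primary screen's cutoff, its mean inhibition plus 3 SD, cut at about 35% in these data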;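 also: loss of polarization as inhibitors block binding of rhodamine sulfonate ester activity probe; 0% = GSTO1 with DMSO and 100% = wells lacking GSTO1 enzyme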
# PP5 inh confirm: PP5 (human) inhibition, confirmation; Purified PP5, fluorogenic phosphatase substrate, fluorescence; inhibition, % at 6.7 µM; shares compounds with PP5 primary; actives 22% (n = 460); AID 2331; in the data active = inhibition above about 9.5%
# PP1 counter 3x: PP1 phosphatase inhibition, counter-screen for PP5 inhibitors. shares compounds with PP5 primary. actives 4% (n = 460). AID 2355. PP1 enzyme, fluorescent phosphatase substrate. inhibition, % at 6.7 µM; in the data active = inhibition above about 16%
# Apaf-1 inh conf2: Apaf-1 inhibition, single-dose confirmed; shares compounds with Apaf1 inhib; reconstituted apoptosome, caspase-3 DEVD-Rh110 fluorescence; inhibition, % at 20 µM; actives 25% (n = 1,800);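 active = mean inhibition of at least 40% at 20 µM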;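 also: plate controls were DMSO wells for no effect and DEVD-CHO caspase inhibitor control wells for full effect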
# Rh110 interf inh: Rh110 signal interference in Apaf-1 inhibitor counter-screen. activation (fluorescence interference), % at 20 µM. AID 504615. Rh110 fluorescence interference, quenched caspase reaction. 1,800 tested, under 10 active. shares compounds with Apaf1 inhib;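 active = signal rise of 40% or more at 20 µM, treated as a fluorescence artifact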
# Fluor interf inh: shows fluorescence interference in the Apaf-1 inhibitor assay format. shares compounds with Apaf1 inhib. fluorescence interference counterscreen, Apaf-1 assay format. IC50, µM. 460 tested, under 10 active; call rule not given here
# Numbers without * were called inactive; · = no result shown. The list is not random: actives were taken first. Their share in the collection is about 2.1%.
SMILES,GSTO1 inh,PP5 primary,TDP2 absorb,PP1 counter,Apaf1 inhib,GSTO1 confirm,Apaf-1 inh conf2,Rh110 interf inh,Fluor interf inh,others
CCC(=C(c1ccccc1)c1ccc(OCCN(C)C)cc1)c1ccccc1,·,·,-5.0,·,·,·,·,·,·,
Cc1oc2c(c1C(=O)O)C(=O)c1ccccc1C2=O,60.5*,2.4,11.4,-2.1,79.5*,61.7*,68.5*,-1.3,>100,
COc1ccc(CCn2c(N)c(C#N)c3nc4ccccc4nc32)cc1OC,56.9*,-2.5,-1.6,-2.1,60.5*,-5.0,-2.3,0.9,·,
Cc1nc(N2CCCCC2)[nH]c(=O)c1CN(C)N=O,·,·,-2.2,·,·,·,·,·,·,
COc1ccc(Br)cc1CNc1ccc(O)cc1,85.9*,5.8,6.4,3.9,94.8*,6.3,19.2,5.4,·,
CC1=NN(c2ccccc2)C(=O)/C1=C\c1cn(CCC#N)nc1-c1ccc(Cl)cc1,53.2*,7.6,5.3,0.8,79.8*,10.0,22.9,12.1,·,
CC(C)(C)N1C(=O)Cc2c1nc(N)c1c(N)nc(N3CCCCC3CO)c(C#N)c21 (centres undefined),90.7*,15.3*,·,11.2,98.7*,88.3*,21.1,2.7,·,
N#Cc1c(N2CCCC2)nc(N)c2c(N)nc(N3CCCC3)cc12,93.1*,15.9*,8.7,6.2,98.1*,90.8*,99.0*,8.9,>100,PP5 inh confirm=24.7*;PP1 counter 3x=17.9*
COc1ccc(NC(=O)N(C)[C@H]2C[C@H]3c4[nH]c5c(-c6cccc(C)c6)cccc5c4CCN3C(=O)[C@H]2[C@H](C)O)cc1,·,·,-0.6,·,·,·,·,·,·,
COc1ccc(NC(=O)CCCn2c(=S)[nH]c3ccccc3c2=O)cc1,7.8,-0.6,-4.4,-0.7,8.1,·,·,·,·,
CC(C)c1cc(C(C)C)c(S(=O)(=O)N2CCCC(C(=O)N3CCN(Cc4ccccc4)CC3)C2)c(C(C)C)c1 (centres undefined),·,·,-0.8,·,·,·,·,·,·,
CCNc1ccccc1CP(=O)(c1ccccc1)c1ccccc1O (centres undefined),87.3*,2.6,-10.8,14.6,86.5*,4.5,12.3,-0.7,·,
COc1ccc(NC(=O)CSc2nnc(-c3ccco3)c(-c3ccco3)n2)cc1OC,13.8,3.6,2.8,5.5,17.7,·,·,·,·,
CN1c2cccc3cccc(c23)N(C)C1c1cccs1,8.5,1.6,-6.4,1.7,8.4,·,·,·,·,
Cc1c(C(=O)c2ccc(F)cc2F)c2ccccn2c1CCC#N,39.1*,4.3,6.3,-0.3,62.7*,4.0,24.2,9.7,·,
CCCCC#Cc1ccccc1COC[B-](F)(F)F,·,·,-10.3,·,·,·,·,·,·,
COC(=O)[C@]12C[C@H](CC(=O)NCc3ccc(C)o3)C(=O)N(Cc3ccc4c(c3)OCO4)C1=C[C@H](C(C)C)O[C@@H]2C1CC1,·,·,1.7,·,·,·,·,·,·,
CSCCC(NC(=O)COc1ccccc1)C(=O)N1CCCCC1 (centres undefined),0.8,-1.5,-15.3,-0.8,3.8,·,·,·,·,
O=C1C(=O)c2ccc(-c3ccccc3)cc2-c2ccccc21,87.4*,2.8,3.3,-0.2,98.1*,90.6*,99.7*,7.6,>100,
COCCN(C(=O)CCC(=O)Nc1cc(C)on1)C(C(=O)NC1CCCC1)c1ccccc1C (centres undefined),-6.0,-1.2,10.3,-2.8,-3.7,·,·,·,·,
CN(C)c1ncc(C2=C(Cl)C(=O)C(N3CCCC3)=C(Cl)C2=O)s1,87.7*,9.2,27.3*,16.6*,83.0*,81.1*,42.0*,2.9,>100,
COc1cc2c(cc1OC)C(c1ccccc1)N(S(C)(=O)=O)CC2 (centres undefined),-5.1,-1.2,4.4,-0.2,-4.7,·,·,·,·,
Oc1ccc(/C=N/N2CCCCC2)c(O)c1O,46.3*,1.6,-11.2,0.7,69.6*,13.6,18.8,2.9,·,
C=CCOc1c(Cl)cc(CNc2ccc(N(C)C)cc2)cc1OC,76.7*,3.2,14.6,8.4,63.8*,0.8,19.4,2.8,·,
O=C1NC(=S)N/C1=C/c1cc2c(cc1[N+](=O)[O-])OCO2,82.6*,-1.5,11.6,-4.6,88.0*,34.4,81.3*,0.6,>100,
SMILES,GSTO1 inh,PP5 primary,TDP2 absorb,PP1 counter,Apaf1 inhib,GSTO1 confirm,Apaf-1 inh conf2,Rh110 interf inh,Fluor interf inh,others
O=C1C(=Cc2ccco2)C(=O)c2ccccc21,37.9*,3.6,-1.5,2.9,44.4*,26.6,10.4,2.1,·,
CCOC(=O)c1c(C)nc2c(c1-c1ccccc1)C(=O)c1ccccc1-2,-1.3,5.5,-9.4,0.7,26.9,·,·,·,·,
COc1cc(OC)c(NC2=CC(=O)C(=O)c3ccccc32)cc1Cl,79.4*,5.8,3.9,0.0,91.6*,76.8*,92.1*,8.9,>100,
Cc1onc(-c2ccccc2)c1C(=O)N1CCN(C(=O)C(=O)c2cccc(C(F)(F)F)c2)CC1,·,·,1.6,·,·,·,·,·,·,
O=C(NC(Cc1ccccc1)c1nc2ccccc2[nH]1)c1cccc([N+](=O)[O-])c1 (centres undefined),4.8,2.1,0.8,3.5,18.6,·,·,·,·,
COc1ccc(-n2c(SCc3cccc4ccccc34)nnc2-c2ccccc2)cc1,·,·,6.2,·,·,·,·,·,·,
O=C(O)CC1S/C(=N/N=C/c2ccc(-c3ccccc3[N+](=O)[O-])o2)NC1=O (centres undefined),62.5*,4.5,-0.4,0.3,73.0*,9.4,21.5,1.8,·,
Cc1ccc(-c2ccc(/C=N/N=C3/NC(=O)C(CC(=O)O)S3)o2)c([N+](=O)[O-])c1 (centres undefined),66.9*,2.9,-4.5,2.1,74.0*,11.9,28.3,8.9,·,
Cc1c(Cl)cccc1N/C(=N/S(=O)(=O)c1cccs1)c1ccccc1,5.9,-1.6,0.1,-1.3,1.9,·,·,·,·,
CCOC(=O)CC[C@@H]1CC[C@]2(CCCN(Cc3nccn3C)C2)O1,·,·,-0.8,·,·,·,·,·,·,
CCOC(=O)c1c(C)oc2c1C(=O)c1ccccc1C2=O,65.7*,2.2,-6.5,-1.1,68.5*,64.1*,67.8*,1.6,>100,
CC1(c2nnnn2Cc2ccccc2)CCCC(=O)N1Cc1cccs1 (centres undefined),·,·,1.3,·,·,·,·,·,·,
CCOc1cc(CNc2ccc(N3CCCC3)cc2)cc(Cl)c1OC,69.8*,2.8,8.4,14.5,55.0*,70.4*,51.2*,9.0,>100,
CCOC(=O)c1ccc(NC2=CC(=O)C(=O)c3ccccc32)cc1,77.0*,5.1,9.0,0.1,72.3*,86.7*,87.6*,7.8,>100,
C(=N\Nc1nc2ccccc2[nH]1)/c1cccc2nccnc12,-2.2,0.2,7.2,-0.8,10.9,·,·,·,·,
